# Source: ChEMBL document CHEMBL1250485, “Synthesis and activity of endomorphin-2 and morphiceptin analogues with proline surrogates in position 2” (Eur J Med Chem, 2010)
# Where a SMILES comes first, the peptide text is derived from it. [ ]: non-standard residue; d: D form. d(β3hP) = O=C(O)C[C@H]1CCCN1; β3hP = O=C(O)C[C@@H]1CCCN1
# Columns and labels:
# Assay type in all cases: functional, tissue-based
# [1] = biological target: Delta-type opioid receptor (Mus musculus, UniProt P32300); assay: Agonist activity at delta opioid receptor in mouse vas deferens assessed as inhibition of electrically-stimulated muscle contraction
# In short: (§1)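 Isolated tissue bioassays used MVD for line 1 and GPI/LMMP for […]. IC50 is the mean of at least four experiments, obtained by nonlinear least-squares fitting to the Hill equation.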
# Mu-type opioid receptor = Mu-type opioid receptor (Cavia porcellus, UniProt P97266); assay: Agonist activity at mu opioid receptor in guinea pig ileum assessed as inhibition of electrically-stimulated muscle contraction; in short: as §1
# [2] = biological target: Delta-type opioid receptor (Mus musculus) (UniProt P32300); assay: Agonist activity at delta opioid receptor in mouse vas deferens assessed as inhibition of electrically-stimulated muscle contraction at 1 uM
# Sequence of Delta-type opioid receptor (Mus musculus) (P32300 whole entry): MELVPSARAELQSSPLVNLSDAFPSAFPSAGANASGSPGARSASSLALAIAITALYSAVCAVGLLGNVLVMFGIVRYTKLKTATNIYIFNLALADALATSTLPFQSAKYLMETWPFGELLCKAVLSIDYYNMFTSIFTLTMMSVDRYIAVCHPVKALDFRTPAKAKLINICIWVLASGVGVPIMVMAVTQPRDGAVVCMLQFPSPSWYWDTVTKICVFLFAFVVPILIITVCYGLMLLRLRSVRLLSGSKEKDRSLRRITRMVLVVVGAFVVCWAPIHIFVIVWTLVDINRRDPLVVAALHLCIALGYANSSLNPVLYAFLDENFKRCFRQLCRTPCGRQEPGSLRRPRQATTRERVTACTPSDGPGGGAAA
# Sequence of Mu-type opioid receptor (P97266 whole entry): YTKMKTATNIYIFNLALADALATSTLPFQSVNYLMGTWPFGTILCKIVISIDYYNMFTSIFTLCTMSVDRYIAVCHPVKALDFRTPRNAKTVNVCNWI
# Sequence of Delta-type opioid receptor (P32300 whole entry): as the sequence (P32300 whole entry) above
Compound,IC50 [1] [nM],IC50 (Mu-type opioid receptor) [nM],inhibition [2] [%]
NC(=O)[C@H](Cc1ccccc1)NC(=O)[C@H](Cc1ccccc1)NS(=O)(=O)[C@H]1CCN(C(=O)[C@@H](N)Cc2ccc(O)cc2)C1,530,260,
NC(=O)[C@H](Cc1ccccc1)NC(=O)[C@H](Cc1ccccc1)NC(=O)C[C@@H]1CCCN1C(=O)[C@@H](N)Cc1ccc(O)cc1,1300,260,
NC(=O)[C@H](Cc1ccccc1)NC(=O)[C@H](Cc1ccccc1)NS(=O)(=O)C[C@@H]1CCCN1C(=O)[C@@H](N)Cc1ccc(O)cc1,1100,730,
NC(=O)[C@H]1CCCN1C(=O)[C@H](Cc1ccccc1)NC(=O)C[C@H]1CCCN1C(=O)[C@@H](N)Cc1ccc(O)cc1 (H-Y[d(β3hP)]F[dP]-NH2),96,17,
NC(=O)[C@H](Cc1ccccc1)NC(=O)[C@H](Cc1ccccc1)NC(=O)C[C@H]1CCCN1C(=O)[C@@H](N)Cc1ccc(O)cc1,1900,420,
NC(=O)[C@H]1CCCN1C(=O)[C@H](Cc1ccccc1)NC(=O)C[C@@H]1CCCN1C(=O)[C@@H](N)Cc1ccc(O)cc1 (H-Y[β3hP]F[dP]-NH2),,1100,33.7
NC(=O)[C@H](Cc1ccccc1)NC(=O)[C@H](Cc1ccccc1)NS(=O)(=O)C[C@H]1CCCN1C(=O)[C@@H](N)Cc1ccc(O)cc1,,2700,36
NC(=O)[C@H](Cc1ccccc1)NC(=O)[C@H](Cc1ccccc1)NS(=O)(=O)[C@@H]1CCN(C(=O)[C@@H](N)Cc2ccc(O)cc2)C1,390,220,
